Test results as given in ChEMBL document CHEMBL4270565, “Design, synthesis and antimicrobial evaluation of propylene-tethered ciprofloxacin-isatin hybrids” (Eur J Med Chem, 2018).
≈ marks a conversion by molar mass, not a printed value.

Assays:
[1] = test system: Stenotrophomonas maltophilia; assay: Antibacterial activity against Stenotrophomonas maltophilia ATCC 13636 after 18 to 24 hrs by two-fold serial dilution method; type: functional
How it was run: (§1)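 Agar two-fold dilution MIC. Compounds were dissolved in 0.1 N NaOH and water, then serially diluted in melted Mueller-Hinton agar, with top concentrations starting at 128. Plates were inoculated at about 10 cfu and incubated at 35 °C for 18–24 h. MIC was taken as the lowest concentration giving 90% inhibition of growth.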

Pseudomonas aeruginosa = assay: Antibacterial activity against Pseudomonas aeruginosa ATCC 27853 after 18 to 24 hrs by two-fold serial dilution method; type: functional; how it was run: as §1
Klebsiella aerogenes = assay: Antibacterial activity against Enterobacter aerogenes ATCC 13048 after 18 to 24 hrs by two-fold serial dilution method; type: functional; how it was run: as §1
[2] = test system: Staphylococcus epidermidis; assay: Antibacterial activity against methicillin-resistant Staphylococcus epidermidis 13-3 after 18 to 24 hrs by two-fold serial dilution method; type: functional
How it was run: (§2)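 Agar two-fold serial dilution in Mueller-Hinton agar. Strains came from the Chinese Center for Disease Control and Prevention. Compounds were dissolved in 0.1 N NaOH and water, then diluted in melted agar to final levels stepping down from 128. Plates were inoculated with bacterial cfu and incubated at 35 C for 18–24 h. MIC is the lowest concentration giving 90% growth inhibition.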

Enterococcus faecalis [3] = assay: Antibacterial activity against Enterococcus faecalis ATCC 29212 after 18 to 24 hrs by two-fold serial dilution method; type: functional; how it was run: as §1
Staphylococcus aureus [4] = assay: Antibacterial activity against methicillin-sensitive Staphylococcus aureus ATCC 29213 after 18 to 24 hrs by two-fold serial dilution method; type: functional; how it was run: as §2
Morganella morganii = assay: Antibacterial activity against Morganella morganii ATCC 25830 after 18 to 24 hrs by two-fold serial dilution method; type: functional; how it was run: as §1
Klebsiella pneumoniae [5] = assay: Antibacterial activity against extended-spectrum beta-lactamase deficient Klebsiella pneumoniae 15-2 after 18 to 24 hrs by two-fold serial dilution method; type: functional; how it was run: as §1
Proteus mirabilis = assay: Antibacterial activity against Proteus mirabilis 13-1 after 18 to 24 hrs by two-fold serial dilution method; type: functional; how it was run: as §1
Providencia rettgeri = assay: Antibacterial activity against Providencia rettgeri ATCC 31052 after 18 to 24 hrs by two-fold serial dilution method; type: functional; how it was run: as §1
Enterococcus faecium [6] = assay: Antibacterial activity against Enterococcus faecium ATCC 700221 after 18 to 24 hrs by two-fold serial dilution method; type: functional; how it was run: as §1
Escherichia coli [7] = assay: Antibacterial activity against extended-spectrum beta-lactamase deficient Escherichia coli ATCC 25922 after 18 to 24 hrs by two-fold serial dilution method; type: functional; how it was run: as §1
Klebsiella pneumoniae [8] = assay: Antibacterial activity against extended-spectrum beta-lactamase harboring Klebsiella pneumoniae ATCC 700603 after 18 to 24 hrs by two-fold serial dilution method; type: functional; how it was run: as §2
Enterococcus faecalis [9] = assay: Antibacterial activity against Enterococcus faecalis ATCC 51299 after 18 to 24 hrs by two-fold serial dilution method; type: functional; how it was run: as §1
Citrobacter freundii = assay: Antibacterial activity against extended-spectrum beta-lactamase harboring Citrobacter freundii ATCC 43864 after 18 to 24 hrs by two-fold serial dilution method; type: functional; how it was run: as §2
[10] = test system: Mycobacterium tuberculosis; assay: Antimycobacterial activity against Mycobacterium tuberculosis H37Rv after 7 days; type: functional; settings: 168 h
How it was run: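 Rapid direct susceptibility test in 48-well plates. Two-fold dilutions of compound from DMSO stocks were mixed with an equal volume of bacterial suspension. Medium-only wells served as growth controls and water-only wells as no-growth controls. Plates were sealed and held at 37 C in a humid box, and controls were checked at 3 days. MIC (90% growth inhibition) was read visually by high-magnification observation of the cells and re-read at 7 days.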

Serratia marcescens = assay: Antibacterial activity against Serratia marcescens ATCC 21074 after 18 to 24 hrs by two-fold serial dilution method; type: functional; how it was run: as §1
Enterobacter cloacae = assay: Antibacterial activity against Enterobacter cloacae ATCC 43560 after 18 to 24 hrs by two-fold serial dilution method; type: functional
[11] = test system: Acinetobacter calcoaceticus; assay: Antibacterial activity against Acinetobacter calcoaceticus ATCC 19606 after 18 to 24 hrs by two-fold serial dilution method; type: functional; how it was run: as §1
Escherichia coli [12] = assay: Antibacterial activity against extended-spectrum beta-lactamase harboring Escherichia coli ATCC 35218 after 18 to 24 hrs by two-fold serial dilution method; type: functional; how it was run: as §2
[13] = test system: Staphylococcus epidermidis; assay: Antibacterial activity against methicillin-sensitive Staphylococcus epidermidis ATCC 12228 after 18 to 24 hrs by two-fold serial dilution method; type: functional; how it was run: as §1
Enterococcus faecium [14] = assay: Antibacterial activity against Enterococcus faecium 13-7 after 18 to 24 hrs by two-fold serial dilution method; type: functional; how it was run: as §1
Proteus vulgaris = assay: Antibacterial activity against Proteus vulgaris ATCC 29905 after 18 to 24 hrs by two-fold serial dilution method; type: functional; how it was run: as §1
[15] = Cytotoxicity against African green monkey Vero cells assessed as reduction in cell viability after 72 hrs by MTT assay; type: cell-based; settings: chlorocebus sabaeus
How it was run: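 VERO cells were kept in MEM with Earle's salts and 10% FBS at 37 °C, 5% CO2. They were seeded in 96-well plates and allowed to recover for 24 h. Cells were then exposed to compounds in DMSO over a series from 1000 down to 4 for 72 h. Viability was read by MTT, and CC50 was calculated by Bliss analysis.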

Staphylococcus aureus [16] = assay: Antibacterial activity against methicillin-resistant Staphylococcus aureus ATCC 33591 after 18 to 24 hrs by two-fold serial dilution method; type: functional; how it was run: as §2

Structure (SMILES)	MIC90 [1]	MIC90 (Pseudomonas aeruginosa)	MIC90 (Klebsiella aerogenes)	MIC90 [2]	MIC90 (Enterococcus faecalis [3])	MIC90 (Staphylococcus aureus [4])	MIC90 (Morganella morganii)	MIC90 (Klebsiella pneumoniae [5])	MIC90 (Proteus mirabilis)	MIC90 (Providencia rettgeri)	MIC90 (Enterococcus faecium [6])	MIC90 (Escherichia coli [7])	MIC90 (Klebsiella pneumoniae [8])	MIC90 (Enterococcus faecalis [9])	MIC90 (Citrobacter freundii)	MIC90 [10]	MIC90 (Serratia marcescens)	MIC90 (Enterobacter cloacae)	MIC90 [11]	MIC90 (Escherichia coli [12])	further results
CO/N=C1\C(=O)N(CCCN2CCN(c3cc4c(cc3F)c(=O)c(C(=O)O)cn4C3CC3)CC2)c2ccccc21	0.06 µg/mL (≈ 0.11 µM)	1 µg/mL (≈ 1.83 µM)	≤ 0.03 µg/mL	2 µg/mL (≈ 3.65 µM)	0.5 µg/mL (≈ 0.913 µM)	0.125 µg/mL (≈ 0.228 µM)	≤ 0.03 µg/mL	≤ 0.03 µg/mL	≤ 0.03 µg/mL	≤ 0.03 µg/mL	8 µg/mL (≈ 14.6 µM)	≤ 0.03 µg/mL	0.5 µg/mL (≈ 0.913 µM)	1 µg/mL (≈ 1.83 µM)	≤ 0.03 µg/mL	0.39 µg/mL (≈ 0.712 µM)	0.06 µg/mL (≈ 0.11 µM)	≤ 0.03 µg/mL	0.5 µg/mL (≈ 0.913 µM)	≤ 0.03 µg/mL	MIC90 [13]: 0.125 µg/mL (≈ 0.228 µM); MIC90 (Enterococcus faecium [14]): 32 µg/mL (≈ 58.4 µM); MIC90 (Proteus vulgaris): ≤ 0.03 µg/mL; CC50 at 72 h [15]: 32 µg/mL (≈ 58.4 µM); MIC90 (Staphylococcus aureus [16]): 0.25 µg/mL (≈ 0.457 µM)
O=C1C(=O)N(CCCOC(=O)c2cn(C3CC3)c3cc(N4CCN(CCCN5C(=O)C(=O)c6ccccc65)CC4)c(F)cc3c2=O)c2ccccc21	> 128 µg/mL	> 128 µg/mL	64 µg/mL (≈ 90.7 µM)	> 128 µg/mL	64 µg/mL (≈ 90.7 µM)	128 µg/mL (≈ 181 µM)	64 µg/mL (≈ 90.7 µM)	64 µg/mL (≈ 90.7 µM)	64 µg/mL (≈ 90.7 µM)	128 µg/mL (≈ 181 µM)	> 128 µg/mL	4 µg/mL (≈ 5.67 µM)	64 µg/mL (≈ 90.7 µM)	> 128 µg/mL	64 µg/mL (≈ 90.7 µM)	12.5 µg/mL (≈ 17.7 µM)	32 µg/mL (≈ 45.3 µM)	128 µg/mL (≈ 181 µM)	128 µg/mL (≈ 181 µM)	16 µg/mL (≈ 22.7 µM)	MIC90 [13]: 64 µg/mL (≈ 90.7 µM); MIC90 (Enterococcus faecium [14]): > 128 µg/mL; MIC90 (Proteus vulgaris): 64 µg/mL (≈ 90.7 µM); CC50 at 72 h [15]: 32 µg/mL (≈ 45.3 µM); MIC90 (Staphylococcus aureus [16]): > 128 µg/mL
CCO/N=C1\C(=O)N(CCCN2CCN(c3cc4c(cc3F)c(=O)c(C(=O)OCCCN3C(=O)/C(=N/OCC)c5ccccc53)cn4C3CC3)CC2)c2ccccc21	> 128 µg/mL	64 µg/mL (≈ 80.8 µM)	64 µg/mL (≈ 80.8 µM)	128 µg/mL (≈ 162 µM)	64 µg/mL (≈ 80.8 µM)	128 µg/mL (≈ 162 µM)	64 µg/mL (≈ 80.8 µM)	64 µg/mL (≈ 80.8 µM)	64 µg/mL (≈ 80.8 µM)	128 µg/mL (≈ 162 µM)	> 128 µg/mL	8 µg/mL (≈ 10.1 µM)	64 µg/mL (≈ 80.8 µM)	> 128 µg/mL	128 µg/mL (≈ 162 µM)	25 µg/mL (≈ 31.6 µM)	> 128 µg/mL	64 µg/mL (≈ 80.8 µM)	> 128 µg/mL	32 µg/mL (≈ 40.4 µM)	MIC90 [13]: 64 µg/mL (≈ 80.8 µM); MIC90 (Enterococcus faecium [14]): > 128 µg/mL; MIC90 (Proteus vulgaris): 128 µg/mL (≈ 162 µM); CC50 at 72 h [15]: 32 µg/mL (≈ 40.4 µM); MIC90 (Staphylococcus aureus [16]): > 128 µg/mL
